The values below come from ChEMBL document CHEMBL4706504, “Hit-to-lead optimization of a latency-associated nuclear antigen inhibitor against Kaposi's sarcoma-associated herpesvirus infections” (Eur J Med Chem, 2020).

Assay [1] deals with Human gammaherpesvirus 8. As to the kind of experiment: Inhibition of Kaposi's sarcoma herpesvirus C-terminal His-tagged oligomerization deficient LANA DBD (1008 to 1146 residues) K1055E/K1138S/K1140D/K1141D/R1039Q/R1040Q/A1121E/K1109A/D1110A mutant expressed in Escherichia coli BL21(DE3) assessed as inhibition of LANA interaction with fluorescently-labelled viral DNA LBS2 probe at 500 uM preincubated with LANA-DBD for 60 mins followed by addition of DNA probe and measured after 90 mins by flourescence polarization assay. The conditions noted are these: time 150.0 min.

The nature of assay [2]: Inhibition of Kaposi's sarcoma herpesvirus C-terminal His-tagged oligomerization deficient LANA DBD (1008 to 1146 residues) K1055E/K1138S/K1140D/K1141D/R1039Q/R1040Q/A1121E/K1109A/D1110A mutant expressed in Escherichia coli BL21(DE3) assessed as inhibition of LANA interaction with fluorescently-labelled viral DNA LBS2 probe preincubated with LANA-DBD for 60 mins followed by addition of DNA probe and measured after 90 mins by flourescence polarization assay. More on the design: species or system Human gammaherpesvirus 8. In a few lines:
(§1)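 FP competition of DNA binding, using the oligomerization-deficient LANA DBD mutant (aa 1008-1146, nine point mutations). Probes were LBS1, LBS2 or LBS3. Values are IC50 from the average of duplicates ± standard deviation.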

For assay [3], the system named is Human gammaherpesvirus 8. Kind of assay: Inhibition of Kaposi's sarcoma herpesvirus C-terminal His-tagged oligomerization deficient LANA DBD (1008 to 1146 residues) K1055E/K1138S/K1140D/K1141D/R1039Q/R1040Q/A1121E/K1109A/D1110A mutant expressed in Escherichia coli BL21(DE3) assessed as inhibition of LANA interaction with 5'-Dy682-labeled viral DNA LBS1 probe at 500 uM preincubated with LANA-DBD for 60 mins followed by addition of DNA probe and measured after 30 mins by Electrophoretic mobility shift assay. As to conditions: time 90.0 min. On the technique in general: Mobility shift assays separate free from complexed probe on a gel.

Assay [4] in a line: Inhibition of Kaposi's sarcoma herpesvirus C-terminal His-tagged oligomerization deficient LANA DBD (1008 to 1146 residues) K1055E/K1138S/K1140D/K1141D/R1039Q/R1040Q/A1121E/K1109A/D1110A mutant expressed in Escherichia coli BL21(DE3) assessed as inhibition of LANA interaction with fluorescently-labelled viral DNA LBS1 probe preincubated with LANA-DBD for 60 mins followed by addition of DNA probe and measured after 90 mins by flourescence polarization assay. Further details: species or system Human gammaherpesvirus 8. In a few lines: as §1

The nature of assay [5]: Inhibition of Kaposi's sarcoma herpesvirus C-terminal His-tagged oligomerization deficient LANA DBD (1008 to 1146 residues) K1055E/K1138S/K1140D/K1141D/R1039Q/R1040Q/A1121E/K1109A/D1110A mutant expressed in Escherichia coli BL21(DE3) assessed as inhibition of LANA interaction with fluorescently-labelled viral DNA LBS3 probe preincubated with LANA-DBD for 60 mins followed by addition of DNA probe and measured after 90 mins by flourescence polarization assay. Further details: species or system Human gammaherpesvirus 8. In a few lines: as §1

Assay [6] is described as follows: Inhibition of Kaposi's sarcoma herpesvirus C-terminal His-tagged oligomerization deficient LANA DBD (1008 to 1146 residues) K1055E/K1138S/K1140D/K1141D/R1039Q/R1040Q/A1121E/K1109A/D1110A mutant expressed in Escherichia coli BL21(DE3) assessed as inhibition of LANA interaction with 5'-Dy682-labeled viral DNA LBS1 probe preincubated with LANA-DBD for 60 mins followed by addition of DNA probe and measured after 30 mins by Electrophoretic mobility shift assay. Further details: species or system Human gammaherpesvirus 8.

Assay [7] has as its system Human gammaherpesvirus 8. As to the kind of experiment: Inhibition of Kaposi's sarcoma herpesvirus wild type LANA CTD (934 to 1162 residues) expressed in Escherichia coli BL21 (DE3) assessed as inhibition of LANA interaction with 5'-Dy682-labeled viral DNA LBS1 probe at 250 uM preincubated with LANA CTD for 60 mins followed by addition of DNA probe and measured after 30 mins by Electrophoretic mobility shift assay. The conditions noted are these: time 90.0 min.

Assay [8] deals with Human gammaherpesvirus 8. As to the kind of experiment: Inhibition of Kaposi's sarcoma herpesvirus C-terminal His-tagged oligomerization deficient LANA DBD (1008 to 1146 residues) K1055E/K1138S/K1140D/K1141D/R1039Q/R1040Q/A1121E/K1109A/D1110A mutant expressed in Escherichia coli BL21(DE3) assessed as inhibition of LANA interaction with 5'-Dy682-labeled …. As to conditions: dose 250.0 µM, time 90.0 min.

Structures are written as SMILES. Activity calls are given as the source filed them. The rule behind the calls is not given here. Some results are limits rather than exact numbers.

In the case of `Cc1ccc(-c2cncc(-n3cc(-c4ccc(C(=O)O)cc4)nn3)c2)cc1C`, the inhibition entry in assay [1] was “inactive”.
The same measure, in the same setting: to `O=C(O)c1ccc(-c2cn(-c3cccnc3)nn2)cc1Cl` belongs “inactive”; to `COc1ccc(-c2cncc(-n3cc(-c4ccc(C(=O)O)cc4)nn3)c2)cc1`, “inactive”; to `CC(=O)Nc1ccc(-c2cn(-c3cccnc3)nn2)cc1`, “inactive”.
`O=C(O)c1ccc(-c2cn(-c3cnc4ccccc4c3)nn2)cc1`: in assay [2], the IC50 was found to be 70 µM. In addition, in assay [3], the inhibition came to 61%.
On to `O=C(O)c1cccc(-c2cn(-c3cccnc3)nn2)c1`, for which the IC50 in assay [2] was > 250 µM.
As to `O=C(O)c1ccc(-c2cn(-c3ccc(Oc4cccnc4)cc3)nn2)cc1`, the IC50 is 19 µM in assay [2], 15 µM in assay [4], 25 µM in assay [5] and 64 µM in assay [6]. For the same compound, in assay [3], the inhibition came to 100%. The inhibition result in assay [7] was “inactive”.
On to `Nc1ccc(-c2cn(-c3cccnc3)nn2)cc1`, for which the IC50 in assay [2] is > 250 µM.
Consider `Cc1cc(-c2cccc(CO)c2)ncc1-n1cc(-c2ccc(C(=O)O)cc2)nn1`, for which the values for the IC50 in assay [2], in assay [4] and in assay [5] were 25 µM, 64 µM and 63 µM, respectively. In assay [3], the inhibition worked out at 100%. For the same compound, the inhibition entry in assay [8] and in assay [7] was “inactive” throughout.
`O=C(O)c1ccc(-c2cn(-c3cnccc3-c3ccccc3)nn2)cc1`: the IC50 in assay [2] came out at 18 µM; in assay [4], 52 µM; in assay [5] it was 42 µM. In addition, the inhibition in assay [3] turned out to be 100%. The inhibition entry in assay [8] and in assay [7] was “inactive” in each case.
For the compound `CC(C)Nc1ccc(-n2cc(-c3ccc(C(=O)O)cc3)nn2)cn1`, in assay [2], the IC50 was > 250 µM.
For `COc1cc(F)cc(-c2cncc(-n3cc(-c4ccc(C(=O)O)cc4)nn3)c2)c1`, the inhibition entry in assay [1] was “inactive”.
As to `Cc1cc(Sc2ccccc2)ncc1-n1cc(-c2ccc(C(=O)O)cc2)nn1`, the IC50 in assay [2] was 175 µM. The inhibition entry in assay [3] is “inactive”.
With `Cc1cc(Oc2ccccc2F)ncc1-n1cc(-c2ccc(C(=O)O)cc2)nn1`, the IC50 in assay [2] came to 64 µM. The inhibition entry in assay [3] was “inactive”.
For `O=C(O)c1ccc(-c2cn(-c3cncc(-c4ccc(F)c(F)c4)c3)nn2)cc1`, the 50% inhibitory concentration (IC50) in assay [2] is > 250 µM.
Regarding `O=C(O)c1ccc(-c2cn(-c3ccc(Oc4ccccc4)cc3)nn2)cc1`, the inhibition entry in assay [1] is “inactive”.
Still for that read-out and setting: the value for `O=C(O)c1ccc(-c2cn(-c3cncc(F)c3)nn2)cc1` was “inactive”; that for `COC(=O)c1ccc(-c2cn(-c3cccnc3)nn2)cc1` was “inactive”.
As for `COc1ccc(-n2cc(-c3ccc(C(=O)O)cc3)nn2)cn1`, the IC50 in assay [2] was found to be 218 µM. Also, the inhibition in assay [3] was determined as 11%.
Regarding `Cc1cc(Cl)ncc1-n1cc(-c2ccc(C(=O)O)cc2)nn1`, the IC50 in assay [2] is > 250 µM.
For the compound `O=C(O)c1ccc(-c2cn(-c3cncc4ccccc34)nn2)cc1`, the IC50 in assay [2] came out at 33 µM. Also, the inhibition in assay [3] stood at 96%.
Turning to `Cc1cc(-c2ccccc2O)ncc1-n1cc(-c2ccc(C(=O)O)cc2)nn1`, the IC50 is 21 µM in assay [2], 30 µM in assay [4], 34 µM in assay [5] and 156 µM in assay [6]. Also, the inhibition in assay [3] came out at 100%. In addition, the inhibition result in assay [7] is “inactive”.
Take `O=C(O)c1ccc(-c2cn(-c3ccc(Oc4ccccc4)nc3)nn2)cc1`: the inhibition entry in assay [1] was “inactive”.
For the compound `Cc1cc(-c2ccc(Cl)cc2)ncc1-n1cc(-c2ccc(C(=O)O)cc2)nn1`, in assay [2], the IC50 came to 58 µM. Further, in assay [3], the inhibition amounted to 30%.
For the compound `Cc1cnccc1-n1cc(-c2ccc(C(=O)O)cc2)nn1`, the inhibition entry in assay [1] was “inactive”.
For `O=C(O)c1ccc(-c2cn(-c3cnccc3Cl)nn2)cc1`, the IC50 in assay [2] was 29 µM. Also, in assay [3], the inhibition was 94%.
`OCc1ccc(-c2cn(-c3cccnc3)nn2)cc1`: the inhibition entry in assay [1] is “inactive”.
Take `CNc1ccc(-n2cc(-c3ccc(C(=O)O)cc3)nn2)cn1`: the inhibition entry in assay [1] was “inactive”.
On to `Cc1cc(-c2ccccc2)ncc1-n1cc(-c2ccc(C(=O)O)cc2)nn1`, for which the IC50 in assay [2] amounted to 36 µM. Besides, in assay [3], the inhibition was found to be 36%.
As for `O=C(O)c1ccc(-c2cn(-c3cncc(-c4ccccc4)c3Cl)nn2)cc1`, the IC50 in assay [2] is 38 µM; in assay [4] it was 55 µM; in assay [5] it was 45 µM. The inhibition in assay [3] was 100%. Also, the inhibition entry in assay [8] and in assay [7] was “inactive” in each case.
With `Cc1cncc(-n2cc(-c3ccc(C(=O)O)cc3)nn2)c1`, in assay [2], the IC50 came out at 45 µM. The inhibition in assay [3] was 78%.
In the same order, the values of `Cc1cc(Oc2ccc(F)cc2)ncc1-n1cc(-c2ccc(C(=O)O)cc2)nn1` are 134 µM and “inactive”.
On to `N#Cc1ccc(-c2cn(-c3cccnc3)nn2)cc1`, for which the IC50 in assay [2] was > 250 µM.
With `CCOC(=O)c1ccc(-c2cn(-c3cccnc3)nn2)cc1`, in assay [1], the inhibition entry was “inactive”.
With `O=C(O)c1ccc(-c2cn(-c3cncc(-c4cccc(CO)c4)c3)nn2)cc1`, the IC50 in assay [2] was > 250 µM.
`O=C(O)c1ccc(-c2cn(-c3cncc(-c4cccc(O)c4)c3)nn2)cc1`: in assay [2], the IC50 was 153 µM. Besides, the inhibition in assay [3] was 20%.
In the same order, the values of `Cc1ccncc1-n1cc(-c2ccc(C(=O)O)cc2)nn1` are 86 µM and 39%.
The matching figures for `O=C(O)c1ccc(-c2cn(-c3cncc(-c4ccoc4)c3)nn2)cc1`: 19 µM and 34%.
For the compound `COC(=O)c1ccc2cncc(-n3cc(-c4ccc(C(=O)O)cc4)nn3)c2c1`, the IC50 in assay [2] is > 250 µM.
With `Cc1cc(Oc2ccccc2)ncc1-n1cc(-c2ccc(C(=O)O)cc2)nn1`, in assay [2], the IC50 turned out to be 198 µM. Also, in assay [3], the inhibition entry was “inactive”.
`Cc1cc(Oc2cccc(F)c2)ncc1-n1cc(-c2ccc(C(=O)O)cc2)nn1`: the IC50 in assay [2] was 122 µM. The inhibition entry in assay [3] was “inactive”.
The matching figures for `O=C(O)c1ccc(-c2cn(-c3ccc(O)nc3)nn2)cc1`: 214 µM and 75%.
Regarding `O=C(O)c1ccc(-c2cn(-c3cncc4ccc(Cl)cc34)nn2)cc1`, the IC50 in assay [2] is 17 µM; in assay [4], 14 µM; in assay [5] it was 15 µM; in assay [6] it was 93 µM. In addition, the inhibition in assay [3] came to 100%. In assay [7], the inhibition entry was “inactive”.
With `O=C(O)c1ccc(-c2cn(Cc3cccnc3)nn2)cc1`, in assay [2], the IC50 was > 250 µM.
Take `N#Cc1ccc(-n2cc(-c3ccc(C(=O)O)cc3)nn2)cn1`: the IC50 in assay [2] came out at 52 µM. Also, in assay [3], the inhibition result is “inactive”.
Take `O=C(O)c1ccc(-c2cn(-c3cncc(-c4ccccc4)c3)nn2)cc1`: in assay [2], the IC50 is > 250 µM.
The same measure, in the same setting: the value for `O=C(O)c1ccc(-c2cn(-c3cncc(-c4ccc(CO)cc4)c3)nn2)cc1` was > 250 µM.
For the compound `NC(=O)c1ccc(-c2cn(-c3cccnc3)nn2)cc1`, the inhibition result in assay [1] was “inactive”.
As for `COc1cccc(-c2cncc(-n3cc(-c4ccc(C(=O)O)cc4)nn3)c2)c1`, in assay [2], the IC50 turned out to be 110 µM. Also, in assay [3], the inhibition result was “inactive”.
With `COc1ccccc1-c1cncc(-n2cc(-c3ccc(C(=O)O)cc3)nn2)c1`, the inhibition result in assay [1] was “inactive”.
As for `O=C(O)c1ccc(-c2cn(-c3ccc(Nc4ccccc4)nc3)nn2)cc1`, the IC50 in assay [2] stood at 110 µM. In addition, in assay [3], the inhibition came to 29%.

Broadly, the inhibition is the share of the control response that was lost under treatment. In general, IC50 refers to the concentration that gives 50% inhibition.
